HDAC3 inh: blocks human histone deacetylase 3 | O15379 | recombinant HDAC3, fluorogenic peptide/trypsin coupled, fluorescence | inhibition, % at 8.3 µM | actives 0.15% (n = 320,000) | AID 2718; in the data active = inhibition above about 26%, passing the limit was not always enough; inconclusive = no clear call, values can overlap the other calls
ALR inh: blocks human ALR sulfhydryl oxidase activity; actives 3.8% (n = 290,000); P55789; purified ALR, DTT oxidation, H2O2 HRP-luminol luminescence; AID 485317; inhibition, % (concentration not given with the values);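 active = mean replicate inhibition above about 79%, with every replicate also reaching it, limit read from the data; inconclusive = only one of the two criteria met; inactive = mean below limit and not every replicate reaching it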
M18AAP inhibitor: PfM18AAP enzyme inhibition | recombinant PfM18AAP, H-Glu-NHMec fluorogenic cleavage | inhibition, % at 7.35 µM | actives 1.2% (n = 290,000) | AID 1822;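 active = inhibition above the campaign mean inhibition over all tested compounds plus 3 SD, cut at about 28% in these data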;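 note: 0% = plate median of test compound wells and 100% = 2 mM ZnCl2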
Rtt109 Vps75: C. albicans Rtt109 histone acetyltransferase inhibition; Q5AAJ8; purified Rtt109/Vps75, ThioGlo CoA-SH fluorescence, 4 h; inhibition, % at 34.9 µM; actives 0.16% (n = 330,000); AID 540336;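 active = inhibition of at least 50% in every replicate; inconclusive = best replicate reaches 50% inhibition but some replicates fall short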
UCH37 DUB inh: blocks the human deubiquitinase UCH37 | inhibition, % (test concentration not listed) | actives 0.33% (n = 330,000) | purified proteasome/UCH37, Ub-AMC cleavage fluorescence | Q9Y5K5;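 active = mean inhibition over replicate wells above about 20%, limit read from the data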;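 note: 0% = compound-free wells with enzyme and 100% = wells lacking proteasome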
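Test system – human UCH37 enzyme supplied as purified proteasome complex · Incubation – 30 min preincubation with enzyme, 25 min cleavage at room temperature · Detection – AMC fluorescence from Ub-AMC cleavage, excitation 355 nm, emission 460 nm · Benchmarks – no-proteasome wells (full inhibition) and compound-free wells (no inhibition)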
FAS TE block: blocks the thioesterase domain of human fatty acid synthase; recombinant FAS-TE, OMFH fluorogenic substrate, fluorescence endpoint; AID 602261; actives 0.67% (n = 360,000); inhibition, % at 15 µM;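 active = compounds whose normalised, plate-corrected inhibition of enzyme fluorescence in the single-dose primary screen is 50% or more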;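 note: 0% = DMSO with enzyme and 100% = substrate without enzyme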
Target sequence (P49327 whole entry, looked up, the tested form may be a part): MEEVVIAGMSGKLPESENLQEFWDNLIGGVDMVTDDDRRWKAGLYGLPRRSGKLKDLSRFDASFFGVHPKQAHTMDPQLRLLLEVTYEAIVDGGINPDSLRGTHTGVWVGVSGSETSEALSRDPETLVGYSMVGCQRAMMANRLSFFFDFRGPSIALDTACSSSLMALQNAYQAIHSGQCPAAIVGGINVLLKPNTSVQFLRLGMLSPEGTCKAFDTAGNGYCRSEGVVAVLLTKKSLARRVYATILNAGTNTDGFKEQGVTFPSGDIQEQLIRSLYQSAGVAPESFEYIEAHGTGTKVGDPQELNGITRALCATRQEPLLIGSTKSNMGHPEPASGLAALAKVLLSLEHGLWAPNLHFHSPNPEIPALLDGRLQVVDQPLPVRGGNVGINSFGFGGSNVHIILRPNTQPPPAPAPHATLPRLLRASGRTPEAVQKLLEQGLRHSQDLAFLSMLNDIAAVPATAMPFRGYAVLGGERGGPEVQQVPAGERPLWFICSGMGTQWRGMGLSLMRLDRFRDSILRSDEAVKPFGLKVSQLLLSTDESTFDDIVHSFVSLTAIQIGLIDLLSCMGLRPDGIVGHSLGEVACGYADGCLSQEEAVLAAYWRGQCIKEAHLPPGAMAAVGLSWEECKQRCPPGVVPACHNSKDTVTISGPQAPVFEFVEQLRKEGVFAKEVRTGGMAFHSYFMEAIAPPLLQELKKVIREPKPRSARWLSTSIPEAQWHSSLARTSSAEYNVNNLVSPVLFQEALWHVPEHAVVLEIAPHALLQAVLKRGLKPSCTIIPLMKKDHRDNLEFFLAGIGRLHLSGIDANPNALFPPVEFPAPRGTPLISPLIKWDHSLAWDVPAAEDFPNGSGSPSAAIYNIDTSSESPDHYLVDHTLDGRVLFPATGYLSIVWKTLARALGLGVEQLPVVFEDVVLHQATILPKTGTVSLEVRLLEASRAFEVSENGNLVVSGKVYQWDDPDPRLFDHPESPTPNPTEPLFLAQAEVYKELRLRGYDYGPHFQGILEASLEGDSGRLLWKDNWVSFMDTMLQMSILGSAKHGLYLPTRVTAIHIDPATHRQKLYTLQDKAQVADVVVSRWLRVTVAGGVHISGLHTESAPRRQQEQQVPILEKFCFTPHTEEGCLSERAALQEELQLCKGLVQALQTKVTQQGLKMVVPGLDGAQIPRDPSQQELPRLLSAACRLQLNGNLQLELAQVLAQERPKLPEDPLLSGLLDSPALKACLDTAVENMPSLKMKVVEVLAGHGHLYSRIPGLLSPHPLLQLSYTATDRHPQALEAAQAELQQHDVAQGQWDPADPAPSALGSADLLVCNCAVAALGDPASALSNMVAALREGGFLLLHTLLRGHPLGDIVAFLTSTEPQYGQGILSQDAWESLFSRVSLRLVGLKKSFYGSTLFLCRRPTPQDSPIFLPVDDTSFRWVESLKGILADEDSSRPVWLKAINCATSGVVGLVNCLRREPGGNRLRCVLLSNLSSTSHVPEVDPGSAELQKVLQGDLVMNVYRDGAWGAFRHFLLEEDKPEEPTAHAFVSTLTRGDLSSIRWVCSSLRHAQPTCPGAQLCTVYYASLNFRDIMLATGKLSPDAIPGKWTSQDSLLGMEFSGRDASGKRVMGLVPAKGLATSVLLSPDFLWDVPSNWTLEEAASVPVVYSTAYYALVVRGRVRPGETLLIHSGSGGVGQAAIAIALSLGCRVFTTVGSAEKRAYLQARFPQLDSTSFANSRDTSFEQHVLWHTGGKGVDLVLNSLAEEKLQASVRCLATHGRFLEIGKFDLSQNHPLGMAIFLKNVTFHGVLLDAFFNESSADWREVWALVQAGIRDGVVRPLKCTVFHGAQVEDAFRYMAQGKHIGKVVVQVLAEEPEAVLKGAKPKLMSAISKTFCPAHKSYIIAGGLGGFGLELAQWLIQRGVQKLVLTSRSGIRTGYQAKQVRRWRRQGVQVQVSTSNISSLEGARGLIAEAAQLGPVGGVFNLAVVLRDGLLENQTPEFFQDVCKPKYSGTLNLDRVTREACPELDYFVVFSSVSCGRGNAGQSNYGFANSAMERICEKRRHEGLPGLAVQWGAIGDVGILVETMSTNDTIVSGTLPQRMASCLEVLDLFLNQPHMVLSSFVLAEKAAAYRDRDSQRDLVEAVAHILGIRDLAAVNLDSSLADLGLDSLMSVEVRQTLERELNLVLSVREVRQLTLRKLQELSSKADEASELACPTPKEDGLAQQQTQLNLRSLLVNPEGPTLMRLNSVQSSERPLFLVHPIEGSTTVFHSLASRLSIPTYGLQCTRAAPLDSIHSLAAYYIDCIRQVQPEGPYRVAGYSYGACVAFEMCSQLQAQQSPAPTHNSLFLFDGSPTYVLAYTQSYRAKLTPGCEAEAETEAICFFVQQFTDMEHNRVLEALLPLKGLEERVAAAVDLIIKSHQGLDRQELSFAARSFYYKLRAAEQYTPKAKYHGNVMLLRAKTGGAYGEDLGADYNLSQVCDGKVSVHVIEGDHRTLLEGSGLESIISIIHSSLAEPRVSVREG
The depositor's hits bear a star; u = inconclusive; x = no result shown; + = active, no number. Rows were chosen to be rich in hits. Some 4.6% of all compounds tested hit in one or more screens of this group.

SMILES	HDAC3 inh	ALR inh	M18AAP inhibitor	Rtt109 Vps75	UCH37 DUB inh	FAS TE block
CC(Oc1ccc(-c2ccccc2)cc1)C(=O)NN=Cc1cccnc1 (stereo unspecified)	x	x	x	x	2	x
FC(F)(F)c1cc(-c2ccco2)nc(NCc2ccccc2)n1	4	98*	2	8	-10	22
CC(=O)Nc1cccc(NC(=O)CSc2ncc(C(=O)Nc3ccc(F)cc3)c(=O)n2C)c1	2	99*	x	2	9	6
CCOC(=O)C1CCCN(c2c(NCCCN(C)c3ccccc3)c(=O)c2=O)C1 (stereo unspecified)	8	99*	-4	5	5	-6
CN(C)c1ccc(/C=N/NC(=S)NCc2ccco2)cc1	-4	98*	16	-3	x	-3
Cc1ccc(C(=O)NCC(=O)OC(C)C(=O)Nc2ccc(N(C)C)cc2)s1 (stereo unspecified)	-6	99*	11	-2	0	-3
O=C1Nc2ccccc2Nc2ccccc21	6	4	4	-1	4	-4
O=C(Cc1c(F)cccc1Cl)NN=Cc1cccnc1	x	x	x	x	4	x
Cc1ccc(NC(=O)c2cc(N3C(=O)C=CC3=O)ccc2N2CCOCC2)cc1	x	x	1	+	-1	12
COc1ccccc1CNC(=S)Nc1cc(C)ccc1C	1	1	8	18	-2	-5
CCCN(Cc1ccc(N(CC)CC)cc1)CC1CC1	-4	98*	1	2	1	-6
Cc1cc(Cl)ccc1OCC(=O)n1cc(C(=O)c2cc(Cl)ccc2O)cn1	2	3	30*	x	1	x
COc1ccccc1C(=O)NCC(=O)OCc1csc(-c2ccccc2)n1	14	-5	-4	-2	3	12
O=C(CCNC(=O)c1ccc([N+](=O)[O-])cc1)Nc1ccc(F)cc1	-3	x	-1	0	8	47
C(=N\Nc1ncnc2sc3c(c12)CCC3)/c1cccs1	2	53	26	-1	x	9
Cc1ccc(/C=N/N=C/c2ccc(C)cc2)cc1	-6	x	-3	6	x	-6
CCOC1=C2CN(S(=O)(=O)c3ccc(C)cc3)[C@H](c3ccccc3)C[C@@H]2N(S(=O)(=O)c2ccccc2)[C@H](c2ccccc2)C1	x	x	x	x	x	29
CCOc1cc(C=NNC(=O)c2cccnc2)ccc1OCC(=O)N(C)C	x	x	x	x	3	x
O=C(COc1ccccc1[N+](=O)[O-])NN=Cc1cccc(OC(=O)c2ccc3c(c2)OCO3)c1	x	x	x	x	0	x
Cc1ccc(-c2[nH]c(-c3ccc(C(=O)O)cc3)nc2-c2ccccc2)cc1	-247	99*	-6	-16	x	10
O=C(c1ccc2nccnc2c1)N1CCCC(Nc2ccc(F)c(F)c2)C1 (stereo unspecified)	x	2	-2	0	2	-2
Oc1c(C=NCc2ccncc2)sc2ccccc12	7	83*	13	x	0	x
Cc1cc(C)n2c(Nc3ccc4c(c3)OCCO4)c(-c3ccccc3)nc2n1	-6	67	-11	4	-3	6
Oc1ccc(Br)cc1-c1nc2cnccn2c1NC1CCCCC1	14	92*	4	-16	-27	16
CC(=NOC(=O)c1ccc(Br)cc1)c1ccc(C)cc1	x	x	x	x	2	x
SMILES	HDAC3 inh	ALR inh	M18AAP inhibitor	Rtt109 Vps75	UCH37 DUB inh	FAS TE block
CCCc1n[nH]c2c1C(=NO)CCC2	x	x	x	x	0	x
Cc1cc2c(Nc3ccc(O)cc3)ncnc2s1	-1	94*	-11	2	6	-2
COc1ccc(CC(=O)NC(C)CCc2ccccc2)cc1OC (stereo unspecified)	-1	35	-1	3	-1	-5
C=C(C)C1CC=C(C)C(=NNC(=O)CCCNc2cccc(C)c2)C1 (stereo unspecified)	x	x	x	x	2	x
COc1ccc(C=NNC(=O)c2cc(O)c(O)c(O)c2)cc1CN1CCN(c2ccc(F)cc2)CC1	x	x	x	x	11	x
CCCc1nnc(NC(=O)c2nc(S(=O)(=O)Cc3ccc(C)cc3)ncc2Cl)s1	3	9	-14	u	x	4
Cc1c(C(=O)O)c2cc(O)ccc2n1-c1ccccc1	2	80*	-6	11	-1	-11
O=C(NNS(=O)(=O)c1ccc([N+](=O)[O-])cc1)c1ccccc1	x	x	x	-6	x	13
CC1CCC(C(C)C)C(OCC(O)CN2CCCC(C)C2)C1 (stereo unspecified)	-11	-41	-1	4	2	-10
CN(CCCNC(=O)C1CCC(=O)N1Cc1ccc(F)cc1)c1ccccc1 (stereo unspecified)	-10	99*	3	6	4	-4
Cc1ccc2[nH]c3c(c2c1)CCC3=O	-14	-5	2	5	-203	-6
O=C1CSC(c2ccc(Cl)cc2)N1c1cccnc1 (stereo unspecified)	1	98*	0	4	5	-5
COc1cc(C=NNc2cc(=O)n(C)c(=O)n2C)ccc1O	x	x	x	x	11	x
Cc1ccc(-c2nc(CS(=O)CC(=O)NC(C)CCc3ccccc3)c(C)o2)cc1 (stereo unspecified)	-1	93*	-5	-7	1	5
CCOC(=O)C1CCN(c2ccc([N+](=O)[O-])c(C(C)=O)c2)CC1	12	1	-2	115*	12	5
COc1ccc([C@H]2/C=C\CN(Cc3ccc(N(C)C)cc3)[C@@H](C)C(=O)N2Cc2ccc(F)cc2)cc1	6	98*	x	-1	4	23
COc1ccccc1C=NNC(=O)c1ccc(=O)n(C)c1	x	x	x	x	10	x
CCN(CC)c1ccc(NC(=O)c2ccco2)c(C)c1	3	99*	8	6	2	-6
CC(=O)c1ccc(NC(=S)NNC(=O)NC2CCCCC2)cc1	8	94*	-2	-7	3	-6
Cc1ccc2c(c1)c1c3n2CCN(C(=O)CN2CCN(C)CC2)C3CCC1 (stereo unspecified)	-2	91*	1	0	-4	-4
COCCn1c(=O)[nH]c2cc(C(=O)N3CCN(c4ccc(OC)cc4)CC3)ccc2c1=O	-6	96*	-2	3	4	-2
O=C(NC1CC2CCC(C1)N2Cc1nnnn1Cc1ccco1)NC12CC3CC(CC(C3)C1)C2 (stereo unspecified)	-12	80*	-1	-9	2	1
CCOc1cccc(C=NNC(=O)C2CCCC2)c1O	x	x	x	x	-2	x
CCC(=O)N(C)CCc1cc2c(c(OC)c1C=NNS(=O)(=O)c1ccc(C)cc1)OCO2	x	x	x	x	3	x
Nc1nc(SCC(=O)c2cccc([N+](=O)[O-])c2)n[nH]1	-2	83*	3	16	1	-9
SMILES	HDAC3 inh	ALR inh	M18AAP inhibitor	Rtt109 Vps75	UCH37 DUB inh	FAS TE block
O=C(CSc1nc2ccc(Nc3nc(N4CCOCC4)nc(N4CCOCC4)n3)cc2s1)N1CCOCC1	6	u	-3	5	3	0
c1ccc(-c2cnc(CSc3ncnc4sccc34)o2)cc1	1	4	-8	11	3	16
ON=C(C[n+]1ccccc1)c1ccc(Br)cc1	x	x	x	x	1	x
CC(=NNC(=O)c1ccn(C)n1)c1ccc(NC(=O)C2CCC2)cc1	x	x	x	x	6	x
CC(=NOC(=O)c1ccc(Br)cc1)c1ccccn1	x	x	x	x	2	x
O=S(=O)(Nc1nc2ccccc2nc1NCC1CCCO1)c1cccc(Cl)c1 (stereo unspecified)	-6	87*	-9	40	-26	0
Cc1cc(S(=O)(=O)Nc2cccc(Cl)c2)c(C)s1	6	-1	1	3	3	11
COc1ccc(/C(C)=N/Nc2ccc(C(=O)O)cc2)cc1OC	x	x	29*	-7	x	-11
CSc1cccc(NC(=O)c2ccco2)c1	-1	98*	-1	-3	3	-5

Assay outcomes (PubChem BioAssay)
